Experimental data reported in PMC8268672 (Bioorganic Chemistry, 2021).
Converted amounts (≈) assume the structure as drawn.

Assays:
Vaccinia virus = assay: microbe, parasite or virus in culture; assay type: cell-based; conditions: Orthopoxvirus vaccinia, HEL, read-out: Antiviral EC50, Vaccinia virus
[1] = system: Madin Darby canine kidney (MDCK) cells; conditions: dog
MT4 cells = conditions: MT4 cell cultures; colorimetric MTT cell viability assay
Para-influenza-3 virus = assay: CPE reduction assay in Vero cells; assay type: cell-based, Parainfluenza-3 virus; conditions: read-out: Antiviral EC50, Para-influenza-3 virus
Yellow Fever virus = assay: microbe, parasite or virus in culture; assay type: cell-based; conditions: read-out: Antiviral EC50, Yellow Fever virus
[2] = system: Escherichia coli (ATCC 8739); assay: MIC, broth microdilution; assay type: cell-based; conditions: ATCC8739, read-out: Minimum inhibitory concentration (MIC), EC
Method in brief: (§1)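 Broth microdilution per CLSI in Mueller-Hinton broth, using two-fold serial dilutions of test compound and reference drugs from 512 to 0.25. Bacterial broth cultures were grown 2-6 h to 0.5 McFarland turbidity, then diluted with sterile solution to the final inoculum. MIC is reported in µg/mL.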

[3] = system: Pseudomonas aeruginosa (MCCB 0035); assay: MIC, broth microdilution; assay type: cell-based; conditions: read-out: Minimum inhibitory concentration (MIC), PA
Method in brief: as §1

[4] = system: Klebsiella aerogenes (NCIM-2098); assay: MIC, broth microdilution; assay type: cell-based; conditions: NCIM2098, read-out: Minimum inhibitory concentration (MIC), KA
Method in brief: (§2)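 Antibacterial MICs by CLSI broth microdilution in Mueller-Hinton broth. Test compounds and standard drugs are serially diluted two-fold from 512 to 0.25. The bacterial broth culture is grown 2-6 h to a 0.5 McFarland turbidity, then adjusted with sterile solution to the final inoculum.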

[5] = system: Staphylococcus aureus (ATCC 29213); assay: MIC, broth microdilution; assay type: cell-based; conditions: ATCC29213, read-out: Minimum inhibitory concentration (MIC), SA
Method in brief: as §2

[6] = system: Bacillus cereus (NCIM-2458); assay: MIC, broth microdilution; assay type: cell-based; conditions: NCIM2458, read-out: Minimum inhibitory concentration (MIC), BC
Method in brief: as §1

[7] = system: Aspergillus niger (NCIM 2191); assay: MIC, broth microdilution; assay type: cell-based; conditions: NCIM2191, read-out: Minimum inhibitory concentration (MIC), AN
Method in brief: (§3)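 Antifungal MICs by CLSI broth microdilution in Sabouraud liquid medium. Test compounds and standard drugs are serially diluted two-fold from 512 to 0.25. The fungal broth culture is grown 24 h at 35 °C to a 0.5 McFarland turbidity, then adjusted with sterile solution to the final inoculum.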

[8] = system: Candida albicans (NCIM 2087); assay: MIC, broth microdilution; assay type: cell-based; conditions: NCIM2087, read-out: Minimum inhibitory concentration (MIC), CA
Method in brief: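 CLSI broth microdilution in Sabouraud liquid medium, with test compound two-fold serially diluted from 512 to 0.25. Fungal broth culture grown 24 h at 35 °C to 0.5 McFarland turbidity, then adjusted with sterile solution to a final […] inoculum. MIC expressed in µg/mL.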

[9] = system: Aspergillus fumigatus (NCIM 2081); assay: MIC, broth microdilution; assay type: cell-based; conditions: NCIM2081, read-out: Minimum inhibitory concentration (MIC), AF
Method in brief: as §3

[10] = system: Cryptococcus neoformans (ATCC 9011); assay: MIC, broth microdilution; assay type: cell-based; conditions: ATCC9011, read-out: Minimum inhibitory concentration (MIC), CN
Method in brief: as §3

[11] = system: Escherichia coli (ATCC 8739); assay: Agar disk diffusion, inhibition zone; assay type: cell-based; conditions: 100 µg/8 mm disc, triplicate, mean ± SD
Method in brief: (§4)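 Agar disk diffusion on Mueller-Hinton agar plates seeded with a standard bacterial suspension. Test compound stock in DMSO, diluted with distilled water; 8 mm sterile filter-paper discs soaked in the solution. Ampicillin was the reference. Plates incubated at 35 °C for 24 h, in triplicate. Read-out is the average inhibition-zone diameter (mm) around each disc.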

[12] = system: Pseudomonas aeruginosa (MCCB 0035); assay: Agar disk diffusion, inhibition zone; assay type: cell-based; conditions: 100 µg/8 mm disc, triplicate, mean ± SD
[13] = system: Salmonella typhimurium (NCIM-2501); assay: Agar disk diffusion, inhibition zone; assay type: cell-based; conditions: 100 µg/8 mm disc, triplicate, mean ± SD
[14] = system: Klebsiella aerogenes (NCIM-2098); assay: Agar disk diffusion, inhibition zone; assay type: cell-based; conditions: 100 µg/8 mm disc, triplicate, mean ± SD
[15] = system: Staphylococcus aureus (ATCC 29213); assay: Agar disk diffusion, inhibition zone; assay type: cell-based; conditions: 100 µg/8 mm disc, triplicate, mean ± SD
Method in brief: as §4

[16] = system: Bacillus cereus (NCIM-2458); assay: Agar disk diffusion, inhibition zone; assay type: cell-based; conditions: 100 µg/8 mm disc, triplicate, mean ± SD
[17] = system: Lactobacillus casei (NCIM-2651); assay: Agar disk diffusion, inhibition zone; assay type: cell-based; conditions: 100 µg/8 mm disc, triplicate, mean ± SD
[18] = system: Streptococcus pneumonia (ATCC 49619); assay: Agar disk diffusion, inhibition zone; assay type: cell-based; conditions: 100 µg/8 mm disc, triplicate, mean ± SD
[19] = system: Aspergillus niger (NCIM 2191); assay: Agar disk diffusion, inhibition zone; assay type: cell-based; conditions: 100 µg/8 mm disc, triplicate, mean ± SD
Method in brief: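 For the fungal strain, discs soaked in test compound solution (DMSO stock diluted with distilled water) sat on seeded Mueller-Hinton agar. Clotrimazole was the reference. Incubation ran 48 h at 35 °C, in triplicate. Zone of growth inhibition recorded in mm as the mean diameter around each disc.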

[20] = system: Candida albicans (NCIM 2087); assay: Agar disk diffusion, inhibition zone; assay type: cell-based; conditions: 100 µg/8 mm disc, triplicate, mean ± SD
[21] = system: Aspergillus fumigatus (NCIM 2081); assay: Agar disk diffusion, inhibition zone; assay type: cell-based; conditions: 100 µg/8 mm disc, triplicate, mean ± SD
[22] = system: Cryptococcus neoformans (ATCC 9011); assay: Agar disk diffusion, inhibition zone; assay type: cell-based; conditions: 100 µg/8 mm disc, triplicate, mean ± SD

## Nc1nc(O)c2ncn(COC(CO)CO)c2n1 [Ganciclovir, reference compound]
Vaccinia virus
  EC50: > 100 µM

## CC(=O)N[C@H]1[C@H]([C@H](O)[C@H](O)CO)OC(C(=O)O)=C[C@@H]1N=C(N)N [Zanamivir, reference compound]
[1]
  Cytotoxicity, Minimum cytotoxic conc.: >100 µM

## Cc1cn([C@H]2C[C@H](N=[N+]=[N-])[C@@H](CO)O2)c(=O)[nH]c1=O [Azidothymidine, reference compound]
MT4 cells
  Minimum cytotoxic conc.: >2 µM

## dextran sulfate [DS-10.000, reference compound]
Para-influenza-3 virus
  EC50: > 100 µM
Yellow Fever virus
  EC50: 800 nM
Vero cells
  Minimum cytotoxic conc.: >100 µM

## Nc1ccn([C@@H]2CS[C@H](CO)O2)c(=O)n1 [Lamivudine, reference compound]
MT4 cells
  Minimum cytotoxic conc.: >20 µM

## Cc1ccc(S(=O)(=O)N2C(=O)CSC2c2cccc(O)c2)cc1 (stereo not drawn) [5l, 2-(3-Hydroxyphenyl)-3-[(4-methylphenyl)sulfonyl]-1,3-thiazolidin-4-one]
[2]
  MIC: 16 µg/mL (≈ 45.8 µM)
[3]
  MIC: 32 µg/mL (≈ 91.6 µM)
[4]
  MIC: 16 µg/mL (≈ 45.8 µM)
[5]
  MIC: 64 µg/mL (≈ 183 µM)
[6]
  MIC: 128 µg/mL (≈ 366 µM)
[7]
  MIC: 64 µg/mL (≈ 183 µM)
[8]
  MIC: 16 µg/mL (≈ 45.8 µM)
[9]
  MIC: 64 µg/mL (≈ 183 µM)
[10]
  MIC: 128 µg/mL (≈ 366 µM)
[11]
  Diameter of growth inhibition zone, EC: 17.8 ± 1.1 mm
[12]
  Diameter of growth inhibition zone, PA: 16 ± 1.5 mm
[13]
  Diameter of growth inhibition zone, ST: 10 ± 0.3 mm
[14]
  Diameter of growth inhibition zone, KA: 14 ± 0.4 mm
[15]
  Diameter of growth inhibition zone, SA: 14 ± 1.2 mm
[16]
  Diameter of growth inhibition zone, BC: 08 ± 0.5 mm
[17]
  Diameter of growth inhibition zone, LC: 12 ± 1.6 mm
[18]
  Diameter of growth inhibition zone, SP: 10 ± 0.5 mm
[19]
  Diameter of growth inhibition zone, AN: 14 ± 1.5 mm
[20]
  Diameter of growth inhibition zone, CA: 17 ± 0.5 mm
[21]
  Diameter of growth inhibition zone, AF: 12 ± 2.3 mm
[22]
  Diameter of growth inhibition zone, CN: 12 ± 1.4 mm

## NC12CC3CC(CC(C3)C1)C2 [Amantadine, reference compound]
[1]
  Cytotoxicity, Minimum cytotoxic conc.: >100 µM

## Cc1ccnc2c1NC(=O)c1cccnc1N2C1CC1 [Nevirapine, reference compound]
MT4 cells
  Minimum cytotoxic conc.: >4 µM

## CC(N)C12CC3CC(CC(C3)C1)C2 (stereo not drawn) [Rimantadine, reference compound]
[1]
  Cytotoxicity, Minimum cytotoxic conc.: >200 µM

## Cc1ccc(S(=O)(=O)N2C(=O)CSC2c2ccccc2Br)cc1 (stereo not drawn) [5b, 2-(2-Bromophenyl)-3-[(4-methylphenyl)sulfonyl]-1,3-thiazolidin-4-one]
[2]
  MIC: 16 µg/mL (≈ 38.8 µM)
[3]
  MIC: 32 µg/mL (≈ 77.6 µM)
[4]
  MIC: 64 µg/mL (≈ 155 µM)
[5]
  MIC: 32 µg/mL (≈ 77.6 µM)
[6]
  MIC: 64 µg/mL (≈ 155 µM)
[7]
  MIC: 64 µg/mL (≈ 155 µM)
[8]
  MIC: 32 µg/mL (≈ 77.6 µM)
[9]
  MIC: 64 µg/mL (≈ 155 µM)
[10]
  MIC: 128 µg/mL (≈ 310 µM)
[11]
  Diameter of growth inhibition zone, EC: 14 ± 0.56 mm
[12]
  Diameter of growth inhibition zone, PA: 15 ± 0.93 mm
[13]
  Diameter of growth inhibition zone, ST: 12 ± 0.7 mm
[14]
  Diameter of growth inhibition zone, KA: 10 ± 0.5 mm
[15]
  Diameter of growth inhibition zone, SA: 16 ± 1.1 mm
[16]
  Diameter of growth inhibition zone, BC: 10 ± 0.34 mm
[17]
  Diameter of growth inhibition zone, LC: 10 ± 0.6 mm
[18]
  Diameter of growth inhibition zone, SP: 08 ± 0.7 mm
[19]
  Diameter of growth inhibition zone, AN: 10.8 ± 0.51 mm
[20]
  Diameter of growth inhibition zone, CA: 11.6 ± 0.65 mm
[21]
  Diameter of growth inhibition zone, AF: 10 ± 0.9 mm
[22]
  Diameter of growth inhibition zone, CN: 7.2 ± 0.3 mm

## Nc1nc2c(ncn2COCCO)c(=O)[nH]1 [Acyclovir, reference compound]
Vaccinia virus
  EC50: > 250 µM

## O=c1[nH]cnc2c1ncn2[C@H]1CC[C@@H](CO)O1 [Didanosine, reference compound]
MT4 cells
  Minimum cytotoxic conc.: >50 µM

## Cc1ccc(S(=O)(=O)N2C(=O)CSC2c2ccc(Br)cc2)cc1 (stereo not drawn) [5d, 2-(4-Bromophenyl)-3-[(4-methylphenyl)sulfonyl]-1,3-thiazolidin-4-one]
[2]
  MIC: 4 µg/mL (≈ 9.7 µM)
[3]
  MIC: 4 µg/mL (≈ 9.7 µM)
[4]
  MIC: 8 µg/mL (≈ 19.4 µM)
[5]
  MIC: 16 µg/mL (≈ 38.8 µM)
[6]
  MIC: 32 µg/mL (≈ 77.6 µM)
[7]
  MIC: 32 µg/mL (≈ 77.6 µM)
[8]
  MIC: 16 µg/mL (≈ 38.8 µM)
[9]
  MIC: 16 µg/mL (≈ 38.8 µM)
[10]
  MIC: 32 µg/mL (≈ 77.6 µM)
[11]
  Diameter of growth inhibition zone, EC: 20 ± 0.9 mm
[12]
  Diameter of growth inhibition zone, PA: 20 ± 1.1 mm
[13]
  Diameter of growth inhibition zone, ST: 14 ± 0.6 mm
[14]
  Diameter of growth inhibition zone, KA: 18 ± 0.3 mm
[15]
  Diameter of growth inhibition zone, SA: 21 ± 2.3 mm
[16]
  Diameter of growth inhibition zone, BC: 12 ± 0.4 mm
[17]
  Diameter of growth inhibition zone, LC: 18 ± 0.44 mm
[18]
  Diameter of growth inhibition zone, SP: 10 ± 1.6 mm
[19]
  Diameter of growth inhibition zone, AN: 11.8 ± 0.66 mm
[20]
  Diameter of growth inhibition zone, CA: 12.9 ± 0.5 mm
[21]
  Diameter of growth inhibition zone, AF: 9.8 ± 0.5 mm
[22]
  Diameter of growth inhibition zone, CN: 17 ± 1.0 mm

## Cc1ccc(S(=O)(=O)N2C(=O)CSC2c2cccc(F)c2)cc1 (stereo not drawn) [5i, 2-(3-Fluorophenyl)-3-[(4-methylphenyl)sulfonyl]-1,3-thiazolidin-4-one]
[2]
  MIC: 16 µg/mL (≈ 45.5 µM)
[3]
  MIC: 32 µg/mL (≈ 91.1 µM)
[4]
  MIC: 32 µg/mL (≈ 91.1 µM)
[5]
  MIC: 16 µg/mL (≈ 45.5 µM)
[6]
  MIC: 16 µg/mL (≈ 45.5 µM)
[7]
  MIC: 32 µg/mL (≈ 91.1 µM)
[8]
  MIC: 16 µg/mL (≈ 45.5 µM)
[9]
  MIC: 8 µg/mL (≈ 22.8 µM)
[10]
  MIC: 16 µg/mL (≈ 45.5 µM)
[11]
  Diameter of growth inhibition zone, EC: 22.8 ± 0.63 mm
[12]
  Diameter of growth inhibition zone, PA: 18 ± 0.23 mm
[13]
  Diameter of growth inhibition zone, ST: 10 ± 0.76 mm
[14]
  Diameter of growth inhibition zone, KA: 12 ± 0.4 mm
[15]
  Diameter of growth inhibition zone, SA: 17 ± 0.53 mm
[16]
  Diameter of growth inhibition zone, BC: 14 ± 0.9 mm
[17]
  Diameter of growth inhibition zone, LC: 18 ± 1.62 mm
[18]
  Diameter of growth inhibition zone, SP: 12 ± 0.4 mm
[19]
  Diameter of growth inhibition zone, AN: 11 ± 0.9 mm
[20]
  Diameter of growth inhibition zone, CA: 15 ± 0.32 mm
[21]
  Diameter of growth inhibition zone, AF: 15 ± 0.6 mm
[22]
  Diameter of growth inhibition zone, CN: 14 ± 1.3 mm
